# ANO1 block: TMEM16A chloride channel inhibitors, primary screen, cell-based, HTS; Anoctamin-1 (Mus musculus), Q8BHY3; HEK293 TMEM16A/YFP iodide influx fluorescence, ionomycin; normalized B-score (activity score, 25-100; higher = stronger inhibition) at 10 µM; 1.2% of 310,000 active; AID 588511, 2011;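 active = ratio plate-corrected score three or more library SD toward inhibition, starting fluorescence score within five deviations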;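 also: score derived from kinetic fluorescence span divided by baseline fluorescence per well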
# Target sequence (Q8BHY3 whole entry, looked up): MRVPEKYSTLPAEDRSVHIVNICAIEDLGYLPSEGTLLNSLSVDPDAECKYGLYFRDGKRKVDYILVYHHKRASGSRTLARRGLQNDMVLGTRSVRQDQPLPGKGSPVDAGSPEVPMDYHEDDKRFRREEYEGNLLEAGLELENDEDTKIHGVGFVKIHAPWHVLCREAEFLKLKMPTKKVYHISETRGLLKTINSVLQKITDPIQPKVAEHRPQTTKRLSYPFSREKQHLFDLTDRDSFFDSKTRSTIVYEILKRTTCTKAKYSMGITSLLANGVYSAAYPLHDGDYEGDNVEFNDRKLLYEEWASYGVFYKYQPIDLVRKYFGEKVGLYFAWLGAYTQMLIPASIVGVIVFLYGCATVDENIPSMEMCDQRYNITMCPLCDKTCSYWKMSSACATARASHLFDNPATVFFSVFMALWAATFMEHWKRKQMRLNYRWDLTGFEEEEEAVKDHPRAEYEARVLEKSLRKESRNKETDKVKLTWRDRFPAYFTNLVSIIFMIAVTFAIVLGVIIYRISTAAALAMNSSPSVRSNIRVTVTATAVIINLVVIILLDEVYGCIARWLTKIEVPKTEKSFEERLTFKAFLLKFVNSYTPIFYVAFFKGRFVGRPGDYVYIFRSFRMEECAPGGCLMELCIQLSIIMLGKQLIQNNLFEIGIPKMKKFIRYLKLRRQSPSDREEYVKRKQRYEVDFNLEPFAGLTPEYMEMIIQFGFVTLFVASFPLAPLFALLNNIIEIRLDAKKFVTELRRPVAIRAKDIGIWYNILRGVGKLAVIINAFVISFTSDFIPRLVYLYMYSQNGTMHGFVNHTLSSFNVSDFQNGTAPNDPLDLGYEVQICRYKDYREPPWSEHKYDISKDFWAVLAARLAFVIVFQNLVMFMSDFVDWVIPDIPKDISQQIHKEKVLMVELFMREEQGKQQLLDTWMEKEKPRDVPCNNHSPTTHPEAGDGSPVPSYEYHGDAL
# TMEM16A act: TMEM16A chloride channel activators or potentiators, primary screen, cell-based, HTS; Anoctamin-1 (Mus musculus), Q8BHY3; HEK293 TMEM16A/YFP-H148Q/I152L, iodide quench fluorescence; hits give low values; B-score at 10 µM; 0.3% of 340,000 active;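 active = fluorescence-ratio B-score plate-corrected deviation score at least 3 library SD below zero, with starting fluorescence score within 5 deviations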;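 also: channel opened by trigger with iodide after compound preincubation; score built on the fluorescence ratio of max minus min over baseline; more negative score means more quench and so TMEM16A activation or potentiation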
# XBP1 UPR activ: activators of adaptive XBP1 UPR arm, primary screen, cell-based, CHO-XBP1 luciferase reporter, luminescence, uHTS. IRE1-XBP1 UPR activation; percent of tunicamycin response, DMSO as zero. activation, % at 20 µM. 0.33% of 330,000 active. AID 463104, 2010;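 active = versus positive control, 20 µM dose yields 30% or more activation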;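 also: 100% = tunicamycin at 10 µg/mL and 0% = DMSO only wells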
#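 Material: IRE1-XBP1 luciferase reporter CHO line / Quantity: one thousand reporter cells per well / Buffer or medium: F12 with 10% serum / Compound: 20 µM single concentration, DMSO 1% / Times: 6 h treatment, 37 °C / Detection: Steady-Glo luciferase glow luminescence, 10 min after reagent addition / Benchmarks: tunicamycin high, DMSO low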
# CHOP inh: inhibitors of CHOP promoter induction, primary screen, cell-based, unfolded protein response, luciferase reporter; inhibition, % at 10 µM; 3.8% of 220,000 active; CHO-K1 CHOP-promoter luciferase, tunicamycin-induced, 15-18 h;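 active = compounds that reduced the stress-induced luciferase reporter signal by more than about 70% of percent inhibition, limit read from the data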;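 also: 0% = tunicamycin plus vehicle and 100% = wells without tunicamycin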
# Lipid droplet: inhibitors of hepatocyte lipid droplet formation, primary screen, imaging, high-throughput imaging, BODIPY stain; AML12 mouse hepatocytes, oleate lipid droplets; inhibition, % at 6.5 µM; 0.4% of 240,000 active;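 active = lipid droplet intensity inhibited by at least 50%, with more than 500 cells counted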
#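 Test system: AML12 mouse liver cells; schedule: overnight exposure; technique: high-content imaging of BODIPY-stained droplets and DAPI nuclei; read-out: % inhibition of corrected integrated BODIPY droplet signal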
# UPR CHOP act: activators of apoptotic CHOP UPR arm, primary screen, cell-based, CHO-CHOP luciferase reporter, luminescence, uHTS | UPR activation; percent of tunicamycin response over DMSO baseline | activation, % at 10 µM | 0.34% of 330,000 active | AID 449763, 2010;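 active = at 10 µM dose, activation of 40% or more, normalized to positive control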;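 also: 100% = tunicamycin at 10 µg/mL and 0% = DMSO alone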
#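 System: CHO CHOP reporter cells. Amount: 500 cells per well. Buffer or medium: F12 medium, 10% FBS. Compound dosing: one dose, 10 µM in 0.5% DMSO. Incubation: 6 h compound exposure at 37 °C after overnight seeding. Technique: Steady-Glo luciferase luminescence. Benchmarks: tunicamycin and DMSO controls.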
# XBP1 UPR conf: IRE1-XBP1 UPR arm activators, confirmation, cell-based, CHO-XBP1 luciferase reporter, luminescence, single concentration | shares compounds with XBP1 UPR activ | activation, % at 20 µM | 63% of 1,000 active | AID 485299, 2010;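 active = reporter signal at least 30% of the positive control's activation in two or more of four replicate wells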;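 also: plate controls were DMSO negative control for no effect and tunicamycin 10 µg/mL positive control for full effect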
# Active calls of the source: *; i = inactive; ? = inconclusive; nt = not tested or not shown. Rows were chosen to be rich in hits. Some 4.2% of all compounds tested hit in one or more screens of this group.
SMILES,ANO1 block,TMEM16A act,XBP1 UPR activ,CHOP inh,Lipid droplet,UPR CHOP act,XBP1 UPR conf
CCN(CC)CCNc1nc2c(c(=O)[nH]c(=O)n2C)n1CC(O)COc1ccc(Cl)cc1Cl (stereo not given),i,i,-3,37,nt,-1,nt
CCOc1cc(CNC(C)(C)CO)cc(Br)c1OCc1ccc(Cl)cc1Cl,i,i,83*,92*,nt,3,100*
CCCCn1c(N)c(N(Cc2ccccc2OC)C(=O)C(C)C)c(=O)[nH]c1=O,i,i,-2,nt,-2,2,nt
CC1CCN(Cc2c(C(=O)N/N=C/c3ccc(C(F)(F)F)cc3)nnn2-c2nonc2N)CC1,i,i,30*,nt,-43,4,40*
Cc1ccc(/C=C/C(=O)c2cc(Br)ccc2OC(=O)c2ccco2)cc1,i,i,54*,21,-27,3,108*
Cc1ccc(S(=O)(=O)c2cc3c(=O)n4cccc(C)c4nc3n(Cc3ccncc3)c2=N)cc1,i,i,49*,nt,11,15,20
Cc1c(NC(=O)CSc2ccc(Cl)cc2)cccc1-c1nc2cc(Cl)ccc2o1,i,i,42*,66,0,9,59*
Cc1c(Cl)c([N+](=O)[O-])nn1CCCC(=O)N1CCN(c2ccccc2)CC1,i,i,-3,42,nt,0,nt
CCn1cc([N+](=O)[O-])c(C(=O)N2N=C(c3ccc(O)c(OC)c3)CC2c2ccccc2O)n1 (stereo not given),i,i,0,35,24,2,nt
CN(C)CCCN(C(=O)c1ccc(S(=O)(=O)N2CCc3ccccc3C2)cc1)c1nc2ccc(F)cc2s1,i,i,31*,nt,-27,24,71*
O=C(N/C(=C/c1ccc(F)cc1)C(=O)N1CCCC1)c1ccccc1,i,i,7,nt,6,2,nt
NC(=O)C1CCCN(C(=O)c2cccc(S(=O)(=O)N3CCCCCC3)c2)C1 (stereo not given),nt,i,-1,nt,nt,1,nt
CCOC(=O)C1=C(C)n2c(s/c(=C/c3cccc([N+](=O)[O-])c3)c2=O)=NC1c1ccc(O)c(OC)c1 (stereo not given),i,i,45*,30,-11,38,86*
Cc1ccc([N+](=O)[O-])cc1NC(=O)c1ccoc1C,i,i,-1,27,-15,4,nt
CC1CCc2c(sc(NC(=O)CCc3nc4ccccc4c(=O)[nH]3)c2C#N)C1 (stereo not given),nt,i,169*,nt,nt,21,198*
COc1ccc(OC)c(C2CC(c3c(-c4ccccc4)c4cc(Cl)ccc4[nH]c3=O)=NN2S(C)(=O)=O)c1 (stereo not given),i,i,54*,-1,nt,2,20
CC1CCCN(c2ccc(C(=O)NCc3cccs3)cn2)C1 (stereo not given),i,i,38*,8,0,5,32*
CNC(=S)N/N=C1\C(=O)c2cccc3cccc1c23,i,i,33*,-129,nt,33,22
NS(=O)(=O)c1ccc(N/N=C/c2cn(-c3ccccc3)nc2-c2cccs2)c([N+](=O)[O-])c1,i,i,57*,61,24,27,62*
CC(C)CNc1nnnc2c1sc1nc(N3CCOCC3)c3c(c12)CCCC3,i,i,55*,-4,-14,2,31
O=C1CC(=O)Nc2cc(S(=O)(=O)Nc3ccc(Cl)c(C(F)(F)F)c3)ccc2N1,i,i,-4,nt,-19,1,nt
COc1ccc(CC(=O)Nc2ccc(-c3noc(-c4cc(OC)c(OC)c(OC)c4)n3)cc2)cc1,i,i,4,13,-24,4,nt
COc1ccc(N(CC(=O)NCc2ccc3c(c2)OCO3)C(=O)c2csnn2)cc1,i,i,2,nt,-11,5,nt
Cc1nc2ccccn2c1C(=O)Nc1ccc(Cl)cc1,i,i,1,17,10,6,nt
CCOC(=O)CC(=O)CSc1nc(-c2ccc3c(c2)OCO3)cc(C(F)(F)F)c1C#N,i,i,38*,9,nt,-2,11
SMILES,ANO1 block,TMEM16A act,XBP1 UPR activ,CHOP inh,Lipid droplet,UPR CHOP act,XBP1 UPR conf
COc1ccc(C2NCCc3c2[nH]c2ccccc32)cc1COc1ccc(F)cc1 (stereo not given),i,i,32*,75*,?,0,39*
Cc1ccccc1N=C1NC(=O)/C(=C/c2cccn2-c2cccc(C(=O)O)c2)S1,nt,i,3,7,15,0,nt
COc1ccc(C(=O)/C=C/Nc2ccc(S(=O)(=O)Nc3nc(C)cc(C)n3)cc2)cc1OC,i,i,-2,36,-5,0,nt
O=c1[nH]c(CSc2ncnc3sc(-c4ccccc4)cc23)nc2ccccc12,i,i,87*,-15,10,1,142*
O=C(CSc1nc(=O)n(CCCN2CCOCC2)c2c1CCCC2)Nc1cccc(Cl)c1,i,i,-4,nt,nt,0,nt
COc1cc(NC2CCCCC2O)c2nc(-c3ccc(Cl)cc3)ccc2c1 (stereo not given),i,i,31*,-18,-26,26,16
Cc1cc(C)c2c(n1)sc1c(-c3ccccc3)c(C#N)c(N)nc12,i,i,91*,51,9,27,48*
COc1cc(/C=C2\SC(=S)N(CCC(=O)Nc3cccc(O)c3)C2=O)cc(OC)c1OC,i,i,-1,nt,-14,11,nt
COC(=O)c1ccc(C)c(NC(=O)CSc2sc3c(O)cc(=O)[nH]c3c2C#N)c1,i,i,-3,nt,-26,-1,nt
O=C(CSc1ccccn1)N1CCN(c2ccccc2)CC1,i,i,0,7,-8,2,nt
CNC(=O)c1cc(Nc2nnc(-c3ccc(C)c(S(N)(=O)=O)c3)c3ccccc23)ccc1OC,i,i,1,nt,-21,-2,nt
CC(C)(C)c1ccc2c(c1)OC(C(=O)N/N=C\c1ccncc1)CO2 (stereo not given),i,i,2,11,1,1,nt
COc1cccc2cc(C(=O)Nc3cc(C)cc(C)c3)/c(=N/NS(=O)(=O)c3ccccc3)oc12,i,i,240*,nt,22,1,4
CCOC(=O)c1sc(N)c(C(=O)OCC)c1C,i,i,5,-23,-15,4,nt
CN(Cc1ccco1)C(=O)c1ccc(CNS(=O)(=O)c2ccc3c(c2)C(C)(C)C(=O)N3C)cc1,i,i,0,nt,0,2,nt
Cc1cc(C)c(C)c(S(=O)(=O)Nc2ccccc2N2CCOCC2)c1C,nt,i,-3,nt,nt,0,nt
COc1ccccc1Nc1nc(NCc2ccco2)nc(N)c1[N+](=O)[O-],i,i,4,34,-1,1,nt

# From PubChem BioAssay
